# TRPC6 inhibitor: blocks the mouse TRPC6 cation channel; B-score at 10 µM; Q61143; 310,000 tested, 1.1% active; HEK293-TRPC6, membrane potential dye, ACh-evoked depolarization; active compounds read low; AID 2553;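 active means B-score under library mean minus 3 SD, initial fluorescence not abnormally high, positive integrated signal ratio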;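 further: B-score derived from integrated fluorescence ratio over the kinetic read; more negative B-score means stronger inhibition of depolarization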
# TRPC4 act: activators of mouse TRPC4 channel. Q9QUQ5. HEK293 TRPC4beta/mu-opioid, Fluo4 calcium fluorescence; active compounds read high. B-score at 10 µM. 310,000 tested, 0.49% active;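 active means B-score above 5 SD of library B-scores, and initial fluorescence ratio not above library mean plus 5 SD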;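 further: positive B-score marks a calcium rise read as TRPC4 activation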
#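 Assay system: HEK293 cells stably co-expressing mouse TRPC4beta and mu-opioid receptor / Timing: Fluo4 dye loading 45 min at room temperature, 110 s recording / Signal: Fluo4 calcium-sensitive dye fluorescence, kinetic, 1 Hz baseline / Read-out: integrated baseline-normalised fluorescence ratio, converted to per-well B score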
# TRPC6 activator: activates the mouse TRPC6 cation channel. B-score at 10 µM. HEK293-TRPC6 membrane potential dye fluorescence; active compounds read high. Q61143. 310,000 tested, 0.13% active;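 active means B-score of the integrated fluorescence ratio above library mean plus 3 SD, and starting fluorescence ratio within library mean plus 5 SD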;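 further: higher score means more depolarization so channel activation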
# TRPC4 block: blocks the mouse TRPC4 cation channel; Q9QUQ5; HEK293 TRPC4beta/mu-opioid, DAMGO-evoked Fluo4 calcium flux; active compounds read low; B-score at 10 µM; 300,000 tested, 0.39% active;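 active means B-score over 3 SD under the library average, no early fluorescence shift, positive overall ratio signal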
#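 test system = HEK293 cells with stable TRPC4beta plus mu-opioid receptor expression | detection = Fluo4 Ca2+ flux fluorescence | read-out = integrated fluorescence ratio relative to baseline, converted to per-well B score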
# TRPC4 potent: TRPC4 (mouse) allosteric potentiation; Q9QUQ5; HEK293 TRPC4beta/mu-opioid, DAMGO EC20, Fluo-4 Ca2+ flux; active compounds read high; B-score at 10 µM; 310,000 tested, 0.42% active; AID 2227;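 active means B-score of calcium response area above 5 SD of library B-scores, with initial fluorescence ratio within 5 SD of library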;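 further: B-score of integrated fluorescence ratio over time as area under calcium response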
# Active calls of the source: *; i = inactive. Hits are enriched below; roughly 2.3% of the tested compounds scored in any of these assays.
SMILES,TRPC6 inhibitor,TRPC4 act,TRPC6 activator,TRPC4 block,TRPC4 potent
CCOc1ccc(Br)cc1C(=O)N/N=C/c1c[nH]c2ccccc12,i,i,i,i,i
COc1ccc(/C=C(/C(=O)c2ccc(Cl)cc2Cl)n2cncn2)cc1,i,i,i,i,i
O=C(NCCCl)Nc1ccccc1OCCOc1ccccc1NC(=O)NCCCl,i,i,i,i,i
O=C(NCc1ccccc1)C1=C[C@H](c2ccc(Br)cc2)C[C@H](OCc2ccc(CO)cc2)O1,i,i,i,i,15*
CCc1nnc(NS(=O)(=O)c2ccc(NCc3cc(Cl)ccc3O)cc2)s1,i,i,i,i,i
Clc1ccc(OCCn2ccnc2)cc1Cl,i,57*,i,i,14*
CCn1cc[n+](C)c1P(c1ccccc1)c1ccccc1,i,51*,i,-5*,i
N#Cc1ccc(/C=C/C(=O)c2ccco2)cc1,i,i,i,i,i
CC(C)NC(=O)CN(Cc1ccc(F)cc1)C(=O)CCC(=O)Nc1ccccn1,i,i,i,i,i
CCN(CC)c1ccc2c(Cl)c(Br)c(=O)oc2c1,i,i,i,-6*,i
CN1CCN(c2cc3c(c4c2[nH]c2ccccc24)C(=O)CC(C)(C)C3)CC1,i,79*,i,i,i
COc1ccccc1NC(=O)Nc1ccccc1N1CCOCC1,i,i,i,i,i
CCN1CCN(c2ccc(S(=O)(=O)N3CCOCC3)cc2NC(=O)c2ccccc2SC)CC1,i,175*,i,i,i
CCN(CC)CCCNC(=O)c1cc2c(-c3ccc(Cl)cc3)nn(C)c2s1,i,72*,i,i,16*
Cc1cc(Br)cc2c(C(=O)NCC3CCCO3)cc(-c3cccs3)nc12 (stereo not given),i,i,i,i,i
O=C(NC1CCCCC1)C(c1ccccc1)N(Cc1ccco1)C(=O)c1csnn1 (stereo not given),i,i,i,i,i
CCOC(=O)N1CCC(n2c(SCC(=O)OCc3ccccc3)nc3ccsc3c2=O)CC1,i,i,i,i,i
O=C(C[n+]1cc(-c2ccc(Cl)c(Cl)c2)n2c1CCC2)N1c2ccccc2Sc2ccccc21,i,i,i,-6*,i
OC(CNC1Cc2ccccc2C1)COc1ccc(Cl)cc1 (stereo not given),i,i,i,i,i
CC1=C(C#N)c2nc(N)c(C#N)c(C)c2/C1=C\c1ccc(C)cc1,-6.4*,i,i,i,i
CCOc1ccc(NS(=O)(=O)c2ccc(NC(=S)NC(=O)CC(C)C)cc2)cc1,i,i,i,i,22*
CCOC(=O)Cn1cnc2c(nnn2-c2ccc(F)cc2)c1=O,i,i,i,i,i
O=C(C1CCOCC1)N1CCCC(N2CCN(c3cccc(C(F)(F)F)c3)CC2)C1 (stereo not given),i,i,i,i,i
CCn1c(/C=C/c2ccccc2)nc2ccccc21,i,i,i,i,i
COc1ccc2c(c1OC)C(=O)OC2Nc1nc(-c2cccc([N+](=O)[O-])c2)cs1 (stereo not given),i,i,i,i,i
SMILES,TRPC6 inhibitor,TRPC4 act,TRPC6 activator,TRPC4 block,TRPC4 potent
COc1cccc(C2CCCN2Cc2nc(-c3cnccn3)no2)c1 (stereo not given),i,i,i,i,i
COc1cccc(CC2(CO)CCN(Cc3cnc(N4CCOCC4)s3)CC2)c1,i,i,i,i,i
CC(C)c1c(O)nc(SCC(=O)N2CCOCC2)[nH]c1=O,i,i,i,i,i
COc1ccc(-c2nc(CSCC(=O)NC3CCN(Cc4ccccc4)CC3)c(C)o2)cc1OC,i,116*,i,i,i
CC(C)Sc1nc2sc3c(c2c2nnc(SCC(=O)NCc4ccco4)n12)CCCC3,i,i,i,-7*,i
O=[N+]([O-])c1ccc(C2CNC(c3ccccc3)O2)cc1 (stereo not given),i,i,i,i,14*
COc1ccc(C(C(=O)NCC2CCCO2)N(Cc2cccs2)C(=O)c2snc(C(N)=O)c2N)cc1 (stereo not given),i,i,i,i,i
CCOCCSC1=C(C#N)C(c2cccs2)C(C(C)=O)=C(C)N1 (stereo not given),i,i,i,-6*,i
COc1ccc(OC)c(Nc2cc(-c3ccccc3)nc(N)n2)c1,-5.4*,i,i,-7*,i
COCCNC(=O)C(=O)NCC(c1ccc2c(c1)OCO2)N1CCN(c2ccc(F)cc2)CC1 (stereo not given),i,i,i,i,i
COC(=O)CCCNC(=O)c1ccc(OC2CCN(CCc3ccccc3)CC2)cc1,i,79*,i,i,i
COc1ccc(C)c(NC(=O)NCCc2cnc[nH]2)c1,i,129*,i,i,i
COc1ccccc1NS(=O)(=O)c1cccc(C(=O)NC2CCN(Cc3ccccc3)CC2)c1,i,52*,i,-8*,i
CC(/C=C1\SC(=S)N(C(C(=O)O)C(C)C)C1=O)=C\c1ccccc1 (stereo not given),i,i,i,-6*,i
COC(=O)c1cc2c(=O)c3ccccc3oc2nc1/C=C/N(C)C,i,69*,i,i,i
COC(=O)c1ccccc1N=Nc1c(N)[nH][nH]c1=O,i,47*,i,i,82*
CCN(CCO)Cc1csc2ccc(C(C)(C)C)cc12,i,i,i,i,i
CSc1cccc(NC(=O)N2CCN(C)CC2)c1,i,i,i,i,28*
Cc1ccc(-c2cc(C(=O)N3CCC(C)CC3)c3ccccc3n2)cc1,i,i,i,i,12*
Cc1occc1C(=O)Nc1nnc(-c2cccs2)s1,i,i,i,i,i
CCOC(=O)c1c(NC(=O)C2CCCCC2C(=O)O)sc2c1CCCCC2 (stereo not given),i,i,i,-7*,i
CC(C)Cn1c(=O)c2ccccc2n2c(CCC(=O)NCC3CCCO3)nnc12 (stereo not given),i,i,i,i,i
Cc1ccc(-n2c3nc(=O)[nH]c(=O)c-3cc3cc([N+](=O)[O-])ccc32)cc1C,i,i,i,i,10*
COc1ccccc1-c1cc(-c2ccccc2)nc(=O)[nH]1,i,i,i,i,21*
CC(=O)c1ccc(N(CC(=O)NC2CCCC2)C(=O)CNC(=O)c2ccco2)cc1,i,i,i,i,i
CC(C)C1NC(C(=O)O)Cc2c1[nH]c1ccccc21 (stereo not given),i,i,i,-7*,i
O=C(CSc1nnc(-c2cccs2)n1CC1CCCO1)N1CCCC1 (stereo not given),i,i,i,i,i
